A selection: hits, their analogues and other compounds. The true share with any hit is near 3.3%.
HGIII-sPLA2 inh = Blocks human group III sPLA2 activity; Q9NZ20; QFRET BODIPY PC-A2 liposome hydrolysis, fluorescence; inhibition, % at 12.2 µM; 0.56% of 370,000 active; AID 743126;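 active = inhibition above mean plus 3 SD of compounds lying within the high and low control bounds, cut at about 19% in these data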;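 note: 0% = median of test compound wells and 100% = no enzyme DMSO wells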
Target sequence (Q9NZ20 whole entry, looked up): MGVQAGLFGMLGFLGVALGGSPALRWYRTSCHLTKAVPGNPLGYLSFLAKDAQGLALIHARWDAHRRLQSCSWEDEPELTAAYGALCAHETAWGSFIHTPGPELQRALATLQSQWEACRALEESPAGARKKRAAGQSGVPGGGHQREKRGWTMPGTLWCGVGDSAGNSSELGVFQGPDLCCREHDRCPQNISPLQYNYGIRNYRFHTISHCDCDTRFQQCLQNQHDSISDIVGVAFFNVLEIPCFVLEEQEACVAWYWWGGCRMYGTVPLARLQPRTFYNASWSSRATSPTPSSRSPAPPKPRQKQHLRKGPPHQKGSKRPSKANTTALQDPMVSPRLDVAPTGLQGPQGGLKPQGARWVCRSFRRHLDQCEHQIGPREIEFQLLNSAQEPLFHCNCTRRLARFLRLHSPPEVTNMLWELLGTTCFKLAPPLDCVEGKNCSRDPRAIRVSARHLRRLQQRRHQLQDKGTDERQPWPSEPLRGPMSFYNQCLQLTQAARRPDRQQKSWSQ
NRP1-CendR mod = NRP-1/CendR interaction modulation; 0.85% of 360,000 active; inhibition, % at 25 µM; FAM-RPARPAR peptide binding to NRP-1, fluorescence polarization;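 active = inhibition or corrected inhibition above about 18%, plus a signal ratio from 0.5 to 1.5, limit read from the data, passing the limit was not always enough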
m5-HT2A agonist = mouse HTR2A agonism via beta-arrestin recruitment; P35363; CHO-K1 mHTR2A beta-arrestin complementation, luminescence; percent of 30 µM serotonin response; activation, % at 7.6 µM; 0.66% of 360,000 active;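 active = activation above a run cutoff, the mean activation of all tested compounds plus 3 SD, cut at about 14% in these data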;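 note: 0% = plate median of compound wells and 100% = 30 µM serotonin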
Lipid droplet = hepatic lipid droplet formation modulation. AML12 mouse hepatocytes, oleate lipid droplets, BODIPY imaging. inhibition, % at 6.5 µM. 0.4% of 240,000 active;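 active = lipid droplet intensity inhibited by at least 50%, with more than 500 cells counted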
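Material: mouse AML12 hepatocyte cell line, fixed after treatment; Timing: compound with oleate, overnight; Technique: high-content imaging of BODIPY-stained droplets and DAPI nuclei; Probe or stimulus: oleate, 100 µM final; Dosing: compound at 6.5 µM only.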
PfM18AAP inh-1 = blocks P. falciparum M18 aspartyl aminopeptidase; recombinant PfM18AAP, H-Glu-NHMec fluorogenic cleavage; inhibition, % at 7.35 µM; 1.2% of 290,000 active; AID 1822;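 active = inhibition above the campaign mean inhibition over all tested compounds plus 3 SD, cut at about 28% in these data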;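 note: 0% = plate median of test compound wells and 100% = 2 mM ZnCl2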
Arr AP2 block = human beta-arrestin and AP2 interaction inhibition; FITC-arrestin peptide / GST-AP2 beads, flow cytometry; AP2 beta2 appendage carries R879A mutation; 0.31% of 340,000 active; inhibition, % at 10 µM;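 active = inhibition above a set limit, near 3 SD of compounds lacking own fluorescence, cut at about 54% in these data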;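 note: plate controls were DMSO wells for no effect and 5 µM unlabelled arrestin peptide for full effect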
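System: GST-AP2 R879A glutathione beads; medium: PBS, Tween 20 0.05%, BSA 0.1%; reagent: fluorescein-tagged arrestin peptide at 50 nM final; schedule: pre-incubation 12 min, peptide binding 1 h, room temperature; detection: flow cytometry, FL1 (488/535 nm); read-out: inhibition as reduced fluorescein signal on beads, percent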
PfM18AAP inh-2 = PfM18AAP inhibition, confirmation | inhibition, % at 7.35 µM | recombinant PfM18AAP, H-Glu-NHMec fluorogenic cleavage | shares compounds with PfM18AAP inh-1 | 28% of 2,400 active;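 active = mean inhibition over replicate wells above the hit cutoff set for the earlier primary screen, cut at about 29% in these data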;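 note: 0% = median of test compound wells and 100% = 2 mM ZnCl2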
CTSL1 confirm = counter-screen for PFM18AAP inhibitors: confirmation of human cathepsin L inhibitors | inhibition, % at 5.96 µM | shares compounds with PfM18AAP inh-1 | 2,400 tested, under 10 active | AID 2178 | purified cathepsin L1, Z-Leu-Arg-MCA fluorescence;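 active = average inhibition across replicates above the hit cutoff set in the earlier primary screen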;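 note: 0% = median of test compound wells and 100% = Z-Phe-Ala-diazomethylketone 1 µM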
Starred values were filed as active, the others as inactive; x = no result given.

SMILES | HGIII-sPLA2 inh | NRP1-CendR mod | m5-HT2A agonist | Lipid droplet | PfM18AAP inh-1 | Arr AP2 block | PfM18AAP inh-2 | CTSL1 confirm
COc1ccc(/C=C/C(=O)NC(=S)NNC(=O)c2c(-c3ccccc3)noc2C)cc1 | 18 | -1 | -3 | 8 | 3 | 10 | x | x
O=c1[nH]c(=S)[nH]c2c1CN(Cc1ccc(F)cc1)CC2 | 6 | -2 | 8 | -2 | 37* | -2 | 9 | 5
CC(C)C(NC(=O)c1ccc(F)cc1)C(=O)NCC1CCCO1 (stereo not given) | -2 | 1 | 5 | 4 | 2 | 4 | x | x
O=c1nc(N/N=C/c2c[nH]c3ccccc23)cn[nH]1 | 8 | -4 | -5 | -30 | 40* | -3 | 1 | -3
CNC(=O)Nc1ccc2snnc2c1 | 0 | -2 | -7 | x | 3 | -9 | x | x
Cc1cc(C)c(-n2c(SCCS(=O)(=O)c3ccc(F)cc3)n[nH]c2=O)c(C)c1 | -14 | 4 | 2 | -39 | 41* | 4 | -40 | 1
O=C(COc1ccc(F)cc1)c1c(O)cc(O)cc1O | 2 | 1 | 5 | 0 | 33* | 52 | 23 | -1
C/C(=N\NC(=O)c1ccc(O)cc1)c1ccc2c(c1)Nc1ccccc1S2 | 3 | -35 | -5 | -5 | 2 | -2 | x | x
CCOc1ccc(C(=S)N2CCN(C)CC2)cc1 | 5 | 6 | 1 | -20 | 48* | -18 | 4 | 0
CSc1nnc(C(C)(C)C)c(=O)n1/N=C/c1ccccc1 | 5 | 3 | -1 | 15 | -3 | -9 | x | x
CCCCCCCCCCCCN1[C@@H](CC(C)=O)c2cc(F)ccc2S1(=O)=O | 2 | 12 | -1 | x | x | 1 | x | x
CCC(C)NC(=O)C1CCN(S(=O)(=O)c2ccc3[nH]c(=O)ccc3c2)CC1 (stereo not given) | 5 | 11 | -1 | 2 | 36* | 3 | -56 | -1
O=C(Nc1ncn[nH]1)c1ccccc1Br | 4 | 7 | 2 | -14 | 38* | 17 | 44* | -4
Oc1ccc(-c2cn3c(n2)SCC3)cc1O | -8 | -2 | 0 | 10 | 73* | 10 | 65* | -1
O=C(/C=C/c1ccccc1F)c1cccc([N+](=O)[O-])c1 | 3 | 2 | -2 | -5 | 34* | -1 | 4 | 5
CC(C)CN1C(=O)C[C@]2(C(=O)N(C)c3ccc(NS(=O)(=O)C4CCCCC4)cc32)C1c1ccccc1 (stereo not given in full) | 2 | x | x | x | x | x | x | x
CCNCc1ccccc1OCc1ccccc1 | 4 | 2 | -4 | -4 | 0 | -1 | x | x
COc1ccc(C(CCNCc2ccc(N(C)C)cc2)c2ccccc2)cc1 (stereo not given) | 5 | 2 | 6 | -3 | 1 | -19 | x | x
C(=C\c1ccccc1)/C=N/Nc1nncc(-c2ccccc2)n1 | 18 | x | x | -16 | -9 | x | x | x
COc1ccc(C2=Cc3ccccc3C(CC(=O)C3CC3)N2c2ccc(-c3cc(OC)c(OC)c(OC)c3)cc2)cc1 (stereo not given) | 2 | -6 | 4 | x | x | x | x | x
O=C(NNc1nc2ccccc2s1)Nc1ccc(F)cc1 | 8 | 4 | 5 | 3 | 60* | 16 | 34* | -4
O=C1OC(/C(=C\Nc2ccccc2)[N+](=O)[O-])c2ccccc21 (stereo not given) | -5 | 7 | -4 | 6 | 47* | -8 | -36 | -3
Cc1ccc(S(=O)(=O)NNC(=O)c2cccnc2)cc1 | 4 | -2 | -2 | -11 | 14 | 6 | x | x
CSCCC(NC(=O)c1ccco1)C(=O)NCc1ccc2c(c1)OCO2 (stereo not given) | 12 | -5 | -5 | x | x | 4 | x | x
CCn1c(CCc2nc3ccccc3[nH]2)n[nH]c1=S | 6 | 4 | -3 | -4 | 17 | -4 | x | x
SMILES | HGIII-sPLA2 inh | NRP1-CendR mod | m5-HT2A agonist | Lipid droplet | PfM18AAP inh-1 | Arr AP2 block | PfM18AAP inh-2 | CTSL1 confirm
CCC(CC)c1nnc(NC(=O)Cc2cccs2)s1 | -2 | -19 | -2 | 10 | 40* | -17 | -33 | 2
NS(=O)(=O)c1ccc(NC(=S)NC2CC2)cc1 | 7 | 2 | -2 | 0 | 32* | 3 | -2 | -1
CNS(=O)(=O)c1ccc(CCC(=O)N2CCN(c3ccccc3OC)CC2)cc1 | -7 | -21 | 2 | -1 | 6 | -2 | x | x
Cc1ccc(C(=O)N/N=C\c2ccc([N+](=O)[O-])o2)cn1 | -7 | -13 | -3 | 14 | 34* | 8 | -45 | 6
CC(=O)N(c1c(C)n(C)n(-c2ccccc2)c1=O)C1(C(=O)NC2CCCCC2)CCCCC1 | 1 | 2 | 6 | 1 | -11 | 17 | x | x
Cc1cc(C)nc(NNC(=O)c2ccccc2O)n1 | 4 | 0 | -3 | -1 | 43* | 2 | 24 | -8
Cc1ccc(N=Nc2c(=O)[nH]n3c(C)cc(C)nc23)cc1 | 4 | -32 | 3 | x | 2 | 0 | x | x
Cc1nn(-c2ccc(Cl)cc2)c(Cl)c1/C=N/NC(=O)c1ccc(NS(=O)(=O)c2cccs2)cc1 | -29 | 6 | -5 | x | x | -10 | x | x
NC(=O)C1CCN(c2nc(-c3ccc4c(c3)OCCCO4)cs2)CC1 | 1 | x | x | x | x | x | x | x
CCOC(=O)c1c(C)n(C)c2cc(Br)c(O)c(O)c12 | -9 | -6 | 6 | -5 | 51* | 7 | 53* | -5
CCN1CCN(C(=S)NC(=O)c2cccs2)CC1 | 3 | 6 | -2 | x | -4 | -10 | x | x
Cc1ccc(N2C(=O)C(Cl)=C(NCCO)C2=O)c(C)c1 | -3 | -54 | -1 | -1 | 5 | -5 | x | x
Fc1ccc(-c2nc3c4ccccc4ccn3c2Cc2cccc(Cl)c2)cc1 | -2 | -27 | 2 | x | x | x | x | x
COc1ccc(-n2c(SCC(=O)NC3CCCCCC3)nnc2-c2ccncc2)cc1 | 5 | x | x | x | x | x | x | x
O=C(Nc1ccc(F)cc1)Nc1c(-c2ccccc2)nc2ncccn12 | 12 | x | x | x | x | x | x | x
O=C(O)c1cn(-c2ccccc2)nc1C(=O)O | 8 | 4 | 2 | -8 | -5 | -3 | x | x
Cc1cccc(C2NC(=O)c3c(sc(C)c3C)N2)c1O (stereo not given) | 1 | -12 | 1 | x | 52* | -5 | -30 | 2
O=C(Nc1cc(Cl)ccc1Cl)Nn1cnnc1 | 7 | -4 | 2 | 2 | 87* | -4 | 89* | 5
CC(C)(C)c1cc(C(=O)N/N=C/c2ccc(-c3ccccc3[N+](=O)[O-])o2)n[nH]1 | -18 | 20 | -6 | -14 | 48* | -4 | -19 | 3
CCCCCCCCN1C(=O)[C@@H](CC(=O)NCC2CCCCC2)C[C@@]2(C(=O)OC)C1=C[C@H](COCc1ccccc1)O[C@@H]2C | -4 | x | x | x | x | x | x | x
CCOc1ccc(S(=O)(=O)Nc2ncn[nH]2)cc1 | 7 | 18 | 1 | -2 | 46* | 2 | 33* | -5
